Assay results published in the RNAGym collection of RNA variant scans (doi:10.1126/science.aae0568).
This sample holds only a part of the variants without activity.

B1: tRNA (parent)
chain: GUUCCGUUGGCGUAAUGGUAACGCGUCUCCCUCCUAAGGAGAAGACUGCGGGUUCGAGUCCCGUACGGAACG

Variants of: B1
Assay: yeast fitness relative to wild type (ratio to wild type); higher = fitter; tRNA-Arg(CCU), competitive growth, 37 C, YPD
Procedure, shortened: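 For this measurement, the tRNA-Arg(CCU) gene was varied by chemical synthesis at a 3% per-site mutation rate across 69 sites, and each variant was placed at the native genomic locus in Saccharomyces cerevisiae. The pooled strains went through a 24-hour competition in YPD at 37°C in six parallel replicates, with amplicons from start and end populations read by 100-nucleotide paired-end sequencing. Darwinian fitness relative to wild type followed from the change in each genotype's frequency. Genotypes needed ≥ 100 starting reads, and estimates < 0.5 were set to 0.5.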

Going from GUUCCGUUGGCGUAACGGUAACGCGUCUCCCUCCUAAGGAGAAGACUGCGGGUACGAGUCCCGUACGGAACG [U16C U54A] to GUUCCGUUGGCGUAACGGUAACGCGUCUCCCUCCCAAGGAGAAGACUGCGGGUUCGCGUCCCGUACGGAACG [U16C U35C A57C], the yeast fitness falls from 0.685 to 0.532.

GUUCCGUUGGCGUAACGGUAACGCGUCCCCCUCCUAAGGAGAAGACUGCGGCUUCGAGUCCCGUACGGAACG [U16C U28C G52C] and GUUCCGUUGGCGUAACGGUAACGCGUCUCCCGCCUAAGGAGAAGACUGCGGGUUCCAGUCCCGUACGAAACG [U16C U32G G56C G68A] cannot be ordered by yeast fitness: ≤ 0.5 for the first, ≤ 0.5 for the second.

GUUCCGUUGGCGUAAGGGUAACGCGUCUCCCUCCUAUGGAGAAGCCUGCGGGUUCGAGUCCCGUACGGAACG [U16G A37U A45C] and GUUCCGUUGGCGUAACGGUAACGCGUCUCCCUCCUAAGGAGAAGACUGCGGGUUCGAGACCAGUACCGAACG [U16C U59A C62A G67C] cannot be ordered by yeast fitness: ≤ 0.5 for the first, ≤ 0.5 for the second.

Going from GUUCCGUUGGCGUAACGGUAACGCGUCUCCCUCCUAAGGAGAAGACAGAGGGUUCGAGUCCUGUACGGAACG [U16C U47A C49A C62U] to GUUCCGUUGGCGUAACGGUAACGCGUCUCCCUCCCAAGGAGAAGACUGCGGGUUCGAGUCCCGUACGGAACG [U16C U35C], the yeast fitness falls from 0.778 to 0.609.

Compared with GUUCCGUUGGCGUAAGGGUAGCGCGUCUCCUUCCUAAGGAGAAGACUGCGGGUUCGAGUCCCGUACGGAACG [U16G A21G C31U], GUUCCGUUGGCGUAACCGUACCGCGUCUCCCUCCUAAGGAGAAGACUGCGGGUUCGAGUCCCGUAUGAAACG [U16C G17C A21C C66U G68A] is lower in yeast fitness: 0.985 for the first, ≤ 0.5 for the second.

First: GUUCCGUUGGCGUAACGGUAACGCGUCUCCCUCCUAAGGAGAAGACUGCGGGUUCAAGUCCCGUACGAAACG [U16C G56A G68A]
Second: GUUCCGUUGGCGUAACGGUAACGCGUCCCCCUCCUAAGGAGAAGACUGCGGGUUUGCAUCCCGUACGGAACG [U16C U28C C55U A57C G58A]
The yeast fitness of the first is higher: 0.69 for the first, ≤ 0.5 for the second.

Going from GUUCCGUUGGCGUAAGGGUAGCGCGUCUCUCUCCUACGGAGAAGACUGCGGGUUCGAGUCCCGUACGGAACG [U16G A21G C30U A37C] to GUUCCGUUGGCGUAACGGUAACGCGUCUCCCUCCUAAGGAGAAGACUGCGGGUUUGAGUCCCGUACGGUACG [U16C C55U A69U], the yeast fitness rises from ≤ 0.5 to 0.629.

GUUCCGUUGGCGUAACGGUAACGCUUCUCCCCCCUAAGGAGAAGACUGCGGGUUCGAGUCCCGUACGGCACG [U16C G25U U32C A69C] and GUUCCGUUGGCGUAACGGUAACGCGUCUCCCUCCUAAGGAGAACACUGCGGGUUCGAGUCCCGUAUGGAACG [U16C G44C C66U] cannot be ordered by yeast fitness: ≤ 0.5 for the first, ≤ 0.5 for the second.

Going from GUUCCGUUGGCGUAACGGUAACGCGACUCCCUCCUAACGAGAAGACUGCGGGUUCGAGUCCCGUACGGAACG [U16C U26A G38C] to GUUCCGUUGGCGUAACGGUAACGCGUCUCCCUCCUAAGGAGAAGACUGCGGGUUCGAGUCCCGUAUGGAACG [U16C C66U], the yeast fitness rises from ≤ 0.5 to 0.891.

Compared with GUUCCGUUGGCGUAACGGUAACGCGUCUCCCUCCUAAGGAGAAGACCGCGGGUUCGAGUCCCGUACGGAACG [U16C U47C], GUUCCGUUGGCGUAACGGUAACGCGUCUCCCUCCUAAGGAGAAAACUGUGGGUCCCAGUCCCGUACGGAACG [U16C G44A C49U U54C G56C] is lower in yeast fitness: 0.899 for the first, ≤ 0.5 for the second.

First: GUUCCGUUGGCGUAAGGGUAUCGCGUCUCCCUCCUAAGGCGAAGACUGCGGGUUCGACUCCCGUCGGGAACG [U16G A21U A40C G58C A65C C66G]
Second: GUUCCGUUGGCGUAACGGUAACGCGUCUCCCUCCUAAGGAGAAGACUGCGGGUUCGAGUCCCGUACCGAACG [U16C G67C]
The yeast fitness of the first is lower: 0.515 for the first, 0.861 for the second.

GUUCCGUUGGCGUAACGGUAACGCGUCUCCCUCCUAAGGAGAAGACUGCGGGUUAGUGUCCCGUACGGAACG [U16C C55A A57U] and GUUCCGUUGGCGUAACGGUAACGCGUCUCCCUCCUAAGGAGAAGACUGCGGGUUAGCGUCCCGUACGGAACG [U16C C55A A57C] cannot be ordered by yeast fitness: ≤ 0.5 for the first, ≤ 0.5 for the second.

GUUCCGUUGGCGUAACGGUAACGCGUCUCCCUCCUAAGGAGAAGACAGCGGAUUCGAGUCCCGUACGGAACG [U16C U47A G52A] and GUUCCGUUGGCGUAACGAUAACGGGUCUCCCUCCUAAGGAGAAGUCUGCGGGUUCGAGUCCCGUACGGAACG [U16C G18A C24G A45U] cannot be ordered by yeast fitness: ≤ 0.5 for the first, ≤ 0.5 for the second.

GUUCCGUUGGCGUAACGGUAACGCAUAUUCCUCCUAAGGAGAAAACUGCGGGUUAGAGUCCCGUACGGAACG [U16C G25A C27A C29U G44A C55A] and GUUCCGUUGGCGUAACGGUAACGCGUCUCCCUCCUAAGGAGAAGACUCCGGGUUCGCGUCCCGUACGGAACG [U16C G48C A57C] cannot be ordered by yeast fitness: ≤ 0.5 for the first, ≤ 0.5 for the second.

First: GUUCCGUUGGCGUAAGGGUUACGCGUCUCCCUCCUAAGGAGAAGACUGCGGGUUCGAGUCCCGUACGGAACG [U16G A20U]
Second: GUUCCGUUGGCGUAACGGUAACGCGUCUCCCUCCUAAGGAAAAGACUGUGGGUUCGAGUCCCGUACGGAACG [U16C G41A C49U]
The yeast fitness of the first is higher: 0.642 for the first, 0.605 for the second.

First: GUUCCGUUGGCGUAAGGGUAACGCGUCUCCCUCCUAAGGAGGAGACUACGGGUUCGAGUCCCGUACGGAACG [U16G A42G G48A]
Second: GUUCCGUUGGCGUAACGGUAACGCGUCUCCCUCCUAAGGAGAAGACUGCGGGUUCGAGUGCCGUACGGAACG [U16C C60G]
The yeast fitness of the first is lower: ≤ 0.5 for the first, 0.658 for the second.

GUUCCGUUGGCGUAACGGUAACGCGUCUCCCUCCGAAGGAGAAGACUCCGGGUUCGAGUCCCGUAUGGAACG [U16C U35G G48C C66U] and GUUCCGUUGGCGUAACAGUAACGCGUCUCCCUCUUAAGGAGUAGACUGCGGGUUCGAGUCCCGAACGUAACG [U16C G17A C34U A42U U64A G68U] cannot be ordered by yeast fitness: ≤ 0.5 for the first, ≤ 0.5 for the second.

GUUCCGUUGGCGUAACGGUAACGCCUCUCCCUCCUAAGGAGAAGACUGCGGGAUCGAGUCCCGUACGGAACG [U16C G25C U53A] and GUUCCGUUGGCGUAACGGUAACGCGCCUCCCUCCUAAGGCGAGAACUGCGGGUUCGAGUCCCGUACGGAACG [U16C U26C A40C A43G G44A] cannot be ordered by yeast fitness: ≤ 0.5 for the first, ≤ 0.5 for the second.

In the case of GUUCCGUUGGCGUAAGGGUAACGCGUCUCCCUCCUAGGGAGAAGACUGCGCGUUCGAGUCCGGUACGGAACG [U16G A37G G51C C62G], the yeast fitness is reported as ≤ 0.5.
